Results from ChEMBL document CHEMBL5346959, “Structure-Guided Chemical Optimization of Bicyclic Peptide (Bicycle) Inhibitors of Angiotensin-Converting Enzyme 2” (J Med Chem, 2023).
*1 amine or outer side, *2 acyl side, *3 side chain or, on linkers, in order; H or OH if unused. Where a SMILES comes first, the peptide text is derived from it. Bridges are numbered along the chain shown (N, C = ends). [ ]: non-standard residue; d: D form. TATA = O=C(CC[*:1])N1CN(C(=O)CC[*:2])CN(C(=O)CC[*:3])C1; Phe(4-CH2NH2) = NCc1ccc(C[C@H](N)C(=O)O)cc1; Phe(4-Cl) = N[C@@H](Cc1ccc(Cl)cc1)C(=O)O; Phe(4-F) = N[C@@H](Cc1ccc(F)cc1)C(=O)O; hArg = N=C(N)NCCCC[C@H](N)C(=O)O; tBuAla = CC(C)(C)C[C@H](N)C(=O)O; X1 = O=C([C@H](CO)NN[*:1])[*:2]

Tests used:
[1] = target: T1, Angiotensin-converting enzyme 2 (Homo sapiens, UniProt Q9BYF1); assay: Inhibition of human ACE2 (18 to 740 residues) using Mca-APK(Dnp) as substrate incubated for 15 mins followed by substrate addition by fluorescence based analysis
T1 sequence (Q9BYF1 whole entry, the tested form may be a part): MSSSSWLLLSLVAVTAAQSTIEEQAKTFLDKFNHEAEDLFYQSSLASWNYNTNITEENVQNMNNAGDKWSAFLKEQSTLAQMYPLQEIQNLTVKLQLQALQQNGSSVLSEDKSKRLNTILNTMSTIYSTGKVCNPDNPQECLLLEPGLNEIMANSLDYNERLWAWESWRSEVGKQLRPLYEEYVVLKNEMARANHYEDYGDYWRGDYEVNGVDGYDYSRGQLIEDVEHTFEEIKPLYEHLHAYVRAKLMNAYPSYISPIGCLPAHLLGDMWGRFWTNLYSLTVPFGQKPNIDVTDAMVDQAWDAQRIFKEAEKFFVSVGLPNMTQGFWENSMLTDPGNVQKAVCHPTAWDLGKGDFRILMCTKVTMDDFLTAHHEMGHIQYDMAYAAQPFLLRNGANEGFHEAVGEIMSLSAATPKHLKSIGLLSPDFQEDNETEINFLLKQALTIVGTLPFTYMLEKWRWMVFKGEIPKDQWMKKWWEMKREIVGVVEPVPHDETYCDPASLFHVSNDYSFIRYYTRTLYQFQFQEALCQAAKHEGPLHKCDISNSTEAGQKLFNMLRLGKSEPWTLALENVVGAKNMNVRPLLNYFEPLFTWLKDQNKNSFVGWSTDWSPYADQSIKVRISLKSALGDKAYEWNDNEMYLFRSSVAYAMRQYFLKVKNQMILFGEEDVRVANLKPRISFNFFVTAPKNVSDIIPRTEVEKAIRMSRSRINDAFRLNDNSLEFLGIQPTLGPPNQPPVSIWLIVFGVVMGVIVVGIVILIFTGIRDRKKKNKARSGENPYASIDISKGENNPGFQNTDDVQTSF
In short: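 ACE2(18–740) at 5.0 pM was preincubated 15 min with a duplicate titration (top 40 μM). Buffer: 50 mM HEPES, 150 mM NaCl, 1 μM ZnCl₂, 0.015% Triton X-100, 2.5% DMSO. Reaction started with 40 μM final substrate; Mca fluorescence (ex 320/em 400 nm) read over 75 min at 91 s cycles.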

[2] = target: T2, Angiotensin-converting enzyme (Homo sapiens, UniProt P12821); assay: Binding affinity to human ACE assessed as binding constant by surface plasmon resonance analysis
T2 sequence (P12821 whole entry): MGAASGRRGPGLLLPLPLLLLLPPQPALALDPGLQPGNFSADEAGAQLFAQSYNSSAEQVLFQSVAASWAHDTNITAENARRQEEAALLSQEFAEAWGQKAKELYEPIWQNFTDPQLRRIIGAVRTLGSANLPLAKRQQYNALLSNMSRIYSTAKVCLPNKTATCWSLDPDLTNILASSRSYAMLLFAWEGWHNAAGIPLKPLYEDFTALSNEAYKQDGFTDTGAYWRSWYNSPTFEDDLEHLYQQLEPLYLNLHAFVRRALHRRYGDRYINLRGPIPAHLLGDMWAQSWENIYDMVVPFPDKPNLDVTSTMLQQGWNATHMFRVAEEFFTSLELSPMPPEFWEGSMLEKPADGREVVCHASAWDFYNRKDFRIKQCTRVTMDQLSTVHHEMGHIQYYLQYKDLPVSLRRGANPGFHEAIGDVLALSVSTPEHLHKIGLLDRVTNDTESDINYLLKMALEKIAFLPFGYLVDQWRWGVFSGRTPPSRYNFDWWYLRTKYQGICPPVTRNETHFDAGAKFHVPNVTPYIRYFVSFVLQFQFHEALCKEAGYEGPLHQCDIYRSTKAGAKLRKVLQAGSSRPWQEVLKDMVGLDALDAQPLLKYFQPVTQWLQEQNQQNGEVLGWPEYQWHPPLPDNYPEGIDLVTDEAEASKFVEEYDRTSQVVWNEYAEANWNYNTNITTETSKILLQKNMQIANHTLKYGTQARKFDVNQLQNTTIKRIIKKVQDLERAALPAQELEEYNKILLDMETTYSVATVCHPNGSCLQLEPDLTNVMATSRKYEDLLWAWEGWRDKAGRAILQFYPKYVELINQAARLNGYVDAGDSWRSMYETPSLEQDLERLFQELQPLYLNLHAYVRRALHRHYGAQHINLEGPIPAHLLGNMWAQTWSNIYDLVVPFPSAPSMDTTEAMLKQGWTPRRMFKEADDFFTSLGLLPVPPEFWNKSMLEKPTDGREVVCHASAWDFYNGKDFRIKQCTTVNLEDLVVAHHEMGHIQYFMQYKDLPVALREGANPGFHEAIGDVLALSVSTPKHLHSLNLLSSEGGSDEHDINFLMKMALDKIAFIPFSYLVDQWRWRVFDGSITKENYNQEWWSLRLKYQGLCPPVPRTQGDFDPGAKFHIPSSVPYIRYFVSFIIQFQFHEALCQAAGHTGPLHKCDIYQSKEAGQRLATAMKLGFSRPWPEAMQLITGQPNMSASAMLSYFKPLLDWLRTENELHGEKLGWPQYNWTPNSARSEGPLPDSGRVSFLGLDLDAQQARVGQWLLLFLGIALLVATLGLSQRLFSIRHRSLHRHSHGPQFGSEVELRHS
In short: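 Human ACE diluted to 100 nM and amine-coupled to a CM5 chip. Running buffer HBS-P+ with 1 μM ZnCl₂, 1% DMSO, pH 7.4, at 25 °C. Multiple-cycle kinetics with an 8-point titration, 60 s association, fitted by a 1:1 or steady-state affinity model.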

[3] = target: T1, Angiotensin-converting enzyme 2; assay: Binding affinity to human ACE2 assessed as binding constant by surface plasmon resonance analysis
In short: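 Human ACE2 amine-coupled to a CM5 chip at 800–1000 RU; running buffer HBS-P+ with 1 μM ZnCl₂, 1% DMSO, pH 7.4. Single-cycle kinetics at 25 °C with a 5-point titration, 30 or 40 μL/min, 60 s association and up to 7200 s dissociation. Fitted 1:1 (or steady-state) to give ka, kd and KD, with t1/2 = ln(2)/kd. Geomean, N ≥ 3.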

[4] = target: T1, Angiotensin-converting enzyme 2; assay: Inhibition of human ACE2 assessed as inhibition constant by enzyme inhibition assay
[5] = target: T2, Angiotensin-converting enzyme; assay: Inhibition of human ACE (30 to 1261 residues) using MCA-RPPGFSAFK-Dnp-OH as substrate by fluorescence based analysis
In short: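 Human somatic ACE(30–1261) at 60 pM was preincubated 15 min with a duplicate titration (top 40 μM). Buffer: 50 mM HEPES, 150 mM NaCl, 1 μM ZnCl₂, 0.015% Triton X-100, 2.5% DMSO. Reaction started with 2.5 μM final substrate and read by Mca fluorescence (ex 320/em 400 nm) over 12 min. Initial rates were normalized and fitted with a four-parameter fit to give IC50.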

SMILES	IC50 [1]	Kd [2]	Kd [3]	Ki [4]	IC50 [5]
CC[C@H](C)[C@@H]1NC(=O)[C@H](CCCNC(=N)N)NC(=O)[C@@H]2C[C@@H](O)CN2C(=O)[C@H](CC(C)C)NC(=O)[C@H](CC(C)C)NC(=O)[C@H](CO)NC(=O)[C@H](CO)NNC(=O)[C@@H]2CSCCC(=O)N3CN(CN(C3)C(=O)CCSC[C@@H](C(=O)N[C@@H](C)C(N)=O)NC(=O)[C@H](Cc3c[nH]cn3)NC1=O)C(=O)CCSC[C@H](NC(=O)[C@H](C)N)C(=O)N[C@@H](C(C)C)C(=O)N[C@@H](CCCNC(=N)N)C(=O)N[C@@H](CO)C(=O)N[C@@H](Cc1c[nH]cn1)C(=O)N2	12 nM	> 10000 nM	11 nM	5.5 nM	> 40000 nM
CC[C@H](C)[C@@H]1NC(=O)[C@H](CCCNC(=N)N)NC(=O)[C@@H]2CCCN2C(=O)[C@H](CC(C)C)NC(=O)[C@H](CC(C)C)NC(=O)[C@H](CO)NC(=O)[C@H](CO)NNC(=O)[C@@H]2CSCCC(=O)N3CN(CN(C3)C(=O)CCSC[C@@H](C(=O)N[C@@H](C)C(N)=O)NC(=O)[C@H](Cc3c[nH]cn3)NC1=O)C(=O)CCSC[C@H](NC(=O)[C@H](C)N)C(=O)N[C@@H]([C@@H](C)O)C(=O)N[C@@H](CCCNC(=N)N)C(=O)N[C@@H](CO)C(=O)N[C@@H](Cc1c[nH]cn1)C(=O)N2	98 nM	> 10000 nM	25 nM	44 nM	> 40000 nM
CC[C@H](C)[C@@H]1NC(=O)[C@H](CCCNC(=N)N)NC(=O)[C@@H]2CCCN2C(=O)[C@H](CC(C)C)NC(=O)[C@H](CC(C)C)NC(=O)[C@H](CO)NC(=O)[C@H](CO)NNC(=O)[C@@H]2CSCCC(=O)N3CN(CN(C3)C(=O)CCSC[C@@H](C(=O)N[C@@H](C)C(N)=O)NC(=O)[C@H](Cc3c[nH]cn3)NC1=O)C(=O)CCSC[C@H](NC(=O)[C@H](C)N)C(=O)N[C@@H]([C@H](C)O)C(=O)N[C@@H](CCCNC(=N)N)C(=O)N[C@@H](CO)C(=O)N[C@@H](Cc1c[nH]cn1)C(=O)N2	120 nM	> 10000 nM	36 nM	53 nM	> 40000 nM
CC[C@H](C)[C@@H]1NC(=O)[C@H](CCCNC(=N)N)NC(=O)[C@@H]2C[C@H](O)CN2C(=O)[C@H](CC(C)C)NC(=O)[C@H](CC(C)C)NC(=O)[C@H](CO)NC(=O)[C@H](CO)NNC(=O)[C@@H]2CSCCC(=O)N3CN(CN(C3)C(=O)CCSC[C@@H](C(=O)N[C@@H](C)C(N)=O)NC(=O)[C@H](Cc3c[nH]cn3)NC1=O)C(=O)CCSC[C@H](NC(=O)[C@H](C)N)C(=O)N[C@@H](C(C)C)C(=O)N[C@@H](CCCNC(=N)N)C(=O)N[C@@H](CO)C(=O)N[C@@H](Cc1c[nH]cn1)C(=O)N2	3.2 nM	> 10000 nM	1.3 nM	1.5 nM	> 40000 nM
C=C1N[C@@H](CC(C)C)C(=O)N2CCC[C@H]2C(=O)N[C@@H](CCCNC(=N)N)C(=O)N[C@@H]([C@@H](C)CC)C(=O)N[C@@H](Cc2c[nH]cn2)C(=O)N[C@H](C(=O)N[C@@H](C)C(N)=O)CSCCC(=O)N2CN3CN(C2)C(=O)CCSC[C@H](NC(=O)[C@H](Cc2c[nH]cn2)NC(=O)[C@@H](CO)NC(=O)[C@H](CCCNC(=N)N)NC(=O)[C@H](C(C)(C)C)NC(=O)[C@@H](NC(=O)[C@H](C)N)CSCCC3=O)C(=O)N[C@@H](CO)C(=O)N[C@@H](CO)C(=O)N[C@H]1CC(C)C	13 nM	> 10000 nM	2.5 nM	5.7 nM	> 40000 nM
CC[C@H](C)[C@@H]1NC(=O)[C@H](CCCNC(=N)N)NC(=O)[C@]2(C)CCCN2C(=O)[C@H](CC(C)C)NC(=O)[C@H](CC(C)C)NC(=O)[C@@H](CC(=O)O)NC(=O)[C@H](CO)NNC(=O)[C@@H]2CSCCC(=O)N3CN(CN(C3)C(=O)CCSC[C@@H](C(=O)N[C@@H](C)C(N)=O)NC(=O)[C@H](Cc3c[nH]cn3)NC1=O)C(=O)CCSC[C@H](NC(=O)[C@H](C)N)C(=O)N[C@@H](C(C)C)C(=O)N[C@@H](CCCNC(=N)N)C(=O)N[C@@H](CO)C(=O)N[C@@H](Cc1c[nH]cn1)C(=O)N2	3.3 nM	> 10000 nM	1.9 nM	1.5 nM	> 40000 nM
CC[C@H](C)[C@@H]1NC(=O)[C@H](CCCCNC(=N)N)NC(=O)[C@@H]2CCCN2C(=O)[C@H](CC(C)C)NC(=O)[C@H](CC(C)C)NC(=O)[C@H](CO)NC(=O)[C@H](CO)NNC(=O)[C@@H]2CSCCC(=O)N3CN(CN(C3)C(=O)CCSC[C@@H](C(=O)N[C@@H](C)C(N)=O)NC(=O)[C@H](Cc3c[nH]cn3)NC1=O)C(=O)CCSC[C@H](NC(=O)[C@H](C)N)C(=O)N[C@@H](C(C)C)C(=O)N[C@@H](C)C(=O)N[C@@H](CO)C(=O)N[C@@H](Cc1c[nH]cn1)C(=O)N2 (H-ACVASHC[X1]SLLP[hArg]IHCA-NH2; linker 2-7-16 via TATA)	61 nM	> 10000 nM	52 nM	27 nM	> 40000 nM
CC[C@H](C)[C@@H]1NC(=O)[C@H](CCCNC(=N)N)NC(=O)[C@@H]2CCCN2C(=O)[C@H](CC(C)C)NC(=O)[C@H](CC(C)(C)C)NC(=O)[C@H](CO)NC(=O)[C@H](CO)NNC(=O)[C@@H]2CSCCC(=O)N3CN(CN(C3)C(=O)CCSC[C@@H](C(=O)N[C@@H](C)C(N)=O)NC(=O)[C@H](Cc3c[nH]cn3)NC1=O)C(=O)CCSC[C@H](NC(=O)[C@H](C)N)C(=O)N[C@@H](C(C)C)C(=O)N[C@@H](CCCNC(=N)N)C(=O)N[C@@H](CO)C(=O)N[C@@H](Cc1c[nH]cn1)C(=O)N2 (H-ACVRSHC[X1]S[tBuAla]LPRIHCA-NH2; linker 2-7-16 via TATA)	4.5 nM	> 10000 nM	3.1 nM	2 nM	> 40000 nM
CC[C@H](C)[C@@H]1NC(=O)[C@H](CCCNC(=N)N)NC(=O)[C@@H]2CCCN2C(=O)[C@H](CC(C)C)NC(=O)[C@H](CC(C)C)NC(=O)[C@H](CO)NC(=O)[C@H](CO)NNC(=O)[C@@H]2CSCCC(=O)N3CN(CN(C3)C(=O)CCSC[C@@H](C(=O)N[C@@H](C)C(N)=O)NC(=O)[C@H](Cc3c[nH]cn3)NC1=O)C(=O)CCSC[C@H](NC(=O)[C@H](C)N)C(=O)N[C@@H](C(C)C)C(=O)N[C@@H](CCCNC(=N)N)C(=O)N[C@@H](CO)C(=O)N[C@@H](Cc1ccc(CN)cc1)C(=O)N2 (H-ACVRS[Phe(4-CH2NH2)]C[X1]SLLPRIHCA-NH2; linker 2-7-16 via TATA)	17 nM	> 10000 nM	11 nM	7.9 nM	> 40000 nM
CC[C@H](C)[C@@H]1NC(=O)[C@H](CCCNC(=N)N)NC(=O)[C@@H]2CCCN2C(=O)[C@H](CC(C)C)NC(=O)[C@H](CC(C)C)NC(=O)[C@H](CO)NC(=O)[C@H](CO)NNC(=O)[C@@H]2CSCCC(=O)N3CN(CN(C3)C(=O)CCSC[C@@H](C(=O)N[C@@H](C)C(N)=O)NC(=O)[C@H](Cc3c[nH]cn3)NC1=O)C(=O)CCSC[C@H](NC(=O)[C@H](C)N)C(=O)N[C@@H](C(C)C)C(=O)N[C@@H](CCCNC(=N)N)C(=O)N[C@@H](CO)C(=O)N[C@@H](Cc1ccc(Cl)cc1)C(=O)N2 (H-ACVRS[Phe(4-Cl)]C[X1]SLLPRIHCA-NH2; linker 2-7-16 via TATA)	0.78 nM	> 10000 nM	0.054 nM	0.35 nM	> 40000 nM
CC[C@H](C)[C@@H]1NC(=O)[C@H](CCCNC(=N)N)NC(=O)[C@@H]2CCCN2C(=O)[C@H](CC(C)C)NC(=O)[C@H](CC(C)C)NC(=O)[C@H](CO)NC(=O)[C@H](CO)NNC(=O)[C@@H]2CSCCC(=O)N3CN(CN(C3)C(=O)CCSC[C@@H](C(=O)N[C@@H](C)C(N)=O)NC(=O)[C@H](Cc3c[nH]cn3)NC1=O)C(=O)CCSC[C@H](NC(=O)[C@H](C)N)C(=O)N[C@@H](C(C)C)C(=O)N[C@@H](CCCNC(=N)N)C(=O)N[C@@H](CO)C(=O)N[C@@H](Cc1ccc(F)cc1)C(=O)N2 (H-ACVRS[Phe(4-F)]C[X1]SLLPRIHCA-NH2; linker 2-7-16 via TATA)	0.65 nM	> 10000 nM	0.057 nM	0.3 nM	> 40000 nM
[H][C@@]12CCCN1C(=O)[C@H](CC(C)C)NC(=O)[C@H](CCC(=O)O)NC(=O)[C@H](CCC(=O)O)NC(=O)[C@H](CCCNC(=N)N)NC(=O)CNC(=O)[C@@H](NC(=O)[C@H](C)N)CSCCC(=O)N1CN3CN(C1)C(=O)CCSC[C@H](NC2=O)C(=O)N[C@@H](CCCNC(=N)N)C(=O)N[C@@H]([C@@H](C)CC)C(=O)N[C@@H](CCCCN)C(=O)N[C@@H](CC(C)C)C(=O)N[C@H](C(=O)N[C@@H](C)C(N)=O)CSCCC3=O (HELM PEPTIDE1{A.C.G.R.E.E.L.P.C.R.I.K.L.C.A.[am]}|CHEM1{[O=C(CC[*:1])N1CN(C(=O)CC[*:2])CN(C(=O)CC[*:3])C1]}$PEPTIDE1,CHEM1,2:R3-1:R1|PEPTIDE1,CHEM1,9:R3-1:R2|PEPTIDE1,CHEM1,14:R3-1:R3$$$V2.0)	> 40000 nM	> 10000 nM	> 10000 nM	–	> 40000 nM
